Assay [1] can be described thus: thallium flux activation in parental CHO cells, counter-screen for KCNQ1 potentiator project (AID 493006;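 active = duplicate-averaged activation above buffer control mean plus 5 SD of those controls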;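 as to activation: fluorescence ratio of max minus min over baseline after K+ and Tl+ depolarization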). As to conditions: parental CHO-K1 cells, FluxOR thallium flux, at 10 µM; active compounds read high. The essentials:
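Material: parental CHO-K1 cells, FluxOR dye-loaded; Also added: Potassium/thallium depolarization pulse; Schedule: overnight 37 °C plating, 90 min dye, 20 min dark compound; Signal: kinetic FluxOR fluorescence, 10 s baseline, 110 s after stimulus.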

Assay [2] concerns the target Potassium voltage-gated channel subfamily KQT member 1 (Homo sapiens) (UniProt P51787). The experiment in a line: KCNQ1 potassium channel potentiators, confirmation, FluxOR thallium flux, CHO cells, duplicates (AID 493007;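 active = potentiation averaged over duplicate wells exceeding buffer-only control mean by more than 3 SD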;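 as to outcome: cells depolarized by a potassium plus thallium sulfate stimulus after compound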). The settings on record: KCNQ1 cell line, FluxOR thallium flux fluorescence, at 10 µM; active compounds read high, % of reference activator effect, buffer zero. The essentials:
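System: KCNQ1-expressing CHO cell line; technique: kinetic thallium influx fluorescence with FluxOR dye, 10 s baseline, 110 s post-stimulus; timing: dye 90 min then compound 20 min, both at room temperature; controls: buffer-only wells as 0% and R-L3 activator as 100%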

Assay [3] deals with Potassium voltage-gated channel subfamily KQT member 2 (Rattus norvegicus) (UniProt O88943). The experiment in a line: rat KCNQ2 channel potentiation, selectivity assay for KCNQ1 potentiator project, KCNQ2-CHO-K1 cells (AID 493009;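 active = mean duplicate potentiation above the buffer control mean plus 5 SD of buffer wells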;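 also: assay conditions were tuned for KCNQ1 rather than KCNQ2 modulators; signal is max minus min fluorescence divided by baseline after thallium stimulus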). The settings on record: FluxOR thallium flux fluorescence, at 10 µM; active compounds read high, scaled: buffer 0, activator control 100.
The target in assay [4] is Potassium voltage-gated channel subfamily KQT member 1 (Homo sapiens) (UniProt P51787). The experiment in a line: KCNQ1 channel current potentiators, confirmation, orthogonal assay for KCNQ1 potentiator project, IonWorks patch clamp, KCNQ1-CHO cells (AID 493184).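 As to current potentiation: percent change of the same well's current before compound addition so 0% = no change.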 The settings on record: automated patch clamp current, at 10 µM; active compounds read high. The essentials:
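Test system: KCNQ1-expressing CHO cells. Medium: pH 7.4 external bath. Probe or stimulus: voltage step from -90 mV holding to +40 mV, 2,000 ms. Compound: 10 µM final, single point. Detection: automated perforated-patch electrophysiology. Read-out: percent current increase versus pre-compound level. Repeats: two replicates.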
On the technique in general: Patch clamp records ionic current or voltage across a cell membrane.

Structures are written as SMILES. Activity calls are given as the source filed them.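 The calls were made as follows, unless noted: active = current rise at least 3 SD above the untreated control mean in each of two repeat wells; inactive = the rest.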

Potassium voltage-gated channel subfamily KQT member 1 (Homo sapiens), sequence (P51787 whole entry, looked up): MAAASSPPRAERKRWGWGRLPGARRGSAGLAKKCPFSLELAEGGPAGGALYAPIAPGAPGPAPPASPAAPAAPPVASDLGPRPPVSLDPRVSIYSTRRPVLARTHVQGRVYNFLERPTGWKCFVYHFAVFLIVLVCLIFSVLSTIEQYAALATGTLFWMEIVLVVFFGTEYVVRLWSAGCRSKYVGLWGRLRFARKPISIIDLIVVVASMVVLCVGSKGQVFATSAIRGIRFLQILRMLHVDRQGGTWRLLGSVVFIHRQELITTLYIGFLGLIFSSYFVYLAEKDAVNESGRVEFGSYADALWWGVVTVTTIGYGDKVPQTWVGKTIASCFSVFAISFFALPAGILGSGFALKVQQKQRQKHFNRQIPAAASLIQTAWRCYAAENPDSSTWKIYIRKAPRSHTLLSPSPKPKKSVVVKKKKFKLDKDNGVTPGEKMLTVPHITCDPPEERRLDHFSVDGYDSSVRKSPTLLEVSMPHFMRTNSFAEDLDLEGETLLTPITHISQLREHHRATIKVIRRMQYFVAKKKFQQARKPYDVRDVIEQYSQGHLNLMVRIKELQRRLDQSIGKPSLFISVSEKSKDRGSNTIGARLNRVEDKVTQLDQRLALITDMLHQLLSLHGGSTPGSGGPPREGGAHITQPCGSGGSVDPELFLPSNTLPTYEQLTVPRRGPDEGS
Potassium voltage-gated channel subfamily KQT member 2 (Rattus norvegicus), sequence (O88943 whole entry, looked up): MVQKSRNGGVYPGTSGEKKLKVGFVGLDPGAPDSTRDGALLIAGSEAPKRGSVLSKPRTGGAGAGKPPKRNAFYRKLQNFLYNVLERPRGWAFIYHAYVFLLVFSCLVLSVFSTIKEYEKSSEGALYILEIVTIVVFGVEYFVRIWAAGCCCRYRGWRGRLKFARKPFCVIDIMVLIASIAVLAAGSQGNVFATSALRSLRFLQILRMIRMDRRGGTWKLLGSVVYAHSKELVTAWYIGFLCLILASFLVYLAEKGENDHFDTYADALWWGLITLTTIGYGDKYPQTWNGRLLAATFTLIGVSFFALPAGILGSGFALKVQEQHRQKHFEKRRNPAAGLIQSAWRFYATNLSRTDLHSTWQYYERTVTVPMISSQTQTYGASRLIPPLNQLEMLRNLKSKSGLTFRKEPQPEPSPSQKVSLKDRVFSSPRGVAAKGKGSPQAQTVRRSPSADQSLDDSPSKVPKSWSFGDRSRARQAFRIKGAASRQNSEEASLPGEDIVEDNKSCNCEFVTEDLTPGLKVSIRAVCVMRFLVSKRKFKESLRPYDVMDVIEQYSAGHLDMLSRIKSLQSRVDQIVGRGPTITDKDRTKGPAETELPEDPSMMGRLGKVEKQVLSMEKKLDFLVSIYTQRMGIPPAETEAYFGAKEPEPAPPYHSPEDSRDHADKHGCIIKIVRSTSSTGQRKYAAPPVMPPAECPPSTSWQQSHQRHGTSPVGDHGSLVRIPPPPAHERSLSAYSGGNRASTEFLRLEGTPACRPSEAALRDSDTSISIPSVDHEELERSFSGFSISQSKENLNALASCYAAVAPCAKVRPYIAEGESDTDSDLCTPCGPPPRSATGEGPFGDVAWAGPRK

Take `COc1ccc2nc(/N=C/c3c(C)[nH]n(-c4ccc(C)cc4)c3=O)sc2c1`: the activation in assay [1] was 340% (active). For the same molecule, the potentiation in assay [2] was 273% (active); in assay [3] it was 518% (active). In addition, in assay [4], the outcome was inactive.
For `CC1CCC(n2c(=S)[nH]c3ccccc3c2=O)CC1` (stereo not drawn), in that order: 234% (active), 70% (active), 243% (active) and “inactive”.
The corresponding values for `N#C/C(=C\c1ccc(-c2ccccc2[N+](=O)[O-])o1)C(=O)Nc1nc(-c2cccs2)cs1` are 208% (active), 56% (active), 224% (active) and “inactive”.
In the case of `CCOC(=O)/C(=C\c1cccnc1)C(=O)c1cc(C(C)=O)c(Nc2ccccc2)s1`, the result in assay [1], in assay [2], in assay [3] and in assay [4] was inactive.
As to `CS(=O)(=O)N1CCN(Cc2ccc(C(F)(F)F)cc2)CC1`, the outcome in assay [1], in assay [2], in assay [3] and in assay [4] was inactive.
Turning to `CC(C)CC(=O)NC(=S)Nc1nc(-c2cccc3ccccc23)cs1`, the outcome in assay [1] and in assay [4] was inactive. Besides, the potentiation was 60% (active) in assay [2] and 156% (active) in assay [3].
On to `O=C1NC(=S)SC1=C1CCCC1`, for which the activation in assay [1] was 142% (active). For the same molecule, the values for the potentiation in assay [2] and in assay [3] were 24.5% (active) and 166% (active), respectively. Besides, the outcome in assay [4] was inactive.
Turning to `Nc1nc(N)c2sc3nc4c(cc3c2n1)CCC4`, the result in assay [1], in assay [2], in assay [3] and in assay [4] was inactive.
For `Nc1nonc1C(=O)NCCN=Cc1cc(Cc2ccccc2)cc(Br)c1O`, the result in assay [1], in assay [2], in assay [3] and in assay [4] was inactive.
In the case of `COC(=O)c1sc(NC(=S)NC(=O)c2ccccc2F)nc1C`, the outcome in assay [1], in assay [2], in assay [3] and in assay [4] was inactive.
Take `CCC1CCCCN1C(=S)NC(=O)c1ccc([N+](=O)[O-])cc1` (stereo not drawn): in assay [1], the activation was 244% (active). Besides, the figures for the potentiation in assay [2] and in assay [3] were 92.5% (active) and 280% (active), respectively. The result in assay [4] was inactive.
For `COc1cccc2sc(NNC(=O)c3nc4ccccc4s3)nc12`, in that order: 300% (active), 191% (active), 420% (active) and “inactive”.
The corresponding values for `CSC(=S)N/N=C(\C)c1ccccc1` are 246% (active), 50.5% (active), 283% (active) and “inactive”.
With `O=C(NC(=S)Nc1ccccc1Cl)c1csnn1`, the activation in assay [1] was 450% (active). Moreover, the potentiation in assay [2] was 174% (active); in assay [3], 510% (active). Besides, in assay [4], the outcome was inactive.
In the case of `Cc1nc2ccccc2c(N)c1C(=O)/C=C/c1ccccc1`, the result in assay [1], in assay [2], in assay [3] and in assay [4] was inactive.
For `CCC(CC)C(=O)Nc1cc([N+](=O)[O-])ccc1Cl`, the result in assay [1], in assay [2], in assay [3] and in assay [4] was inactive.
As to `CCCCn1c(=O)nc2n(-c3ccccc3C)c3ccccc3cc-2c1=O`, the outcome in assay [1], in assay [2], in assay [3] and in assay [4] was inactive.
`Cc1ccccc1NC(=O)C(=O)NNC(=O)COc1ccc2ccccc2c1`: in assay [1], the activation was 232% (active). In addition, the potentiation in assay [2] was 93.5% (active); in assay [3], 300% (active). Further, in assay [4], the result was inactive.
Regarding `CC(C)CCn1c(=O)c2ccccc2n2c(=S)[nH]nc12`, the outcome in assay [1], in assay [2], in assay [3] and in assay [4] was inactive.
For the molecule `O=C(CSc1nc2ccccc2s1)c1cc2ccccc2o1`, the result in assay [1], in assay [2], in assay [3] and in assay [4] was inactive.
For `O=S(=O)(/C=C/c1ccccc1)n1cnc2ccccc21`, the outcome in assay [1], in assay [2], in assay [3] and in assay [4] was inactive.
`CCCN(Cc1ccccc1)C(=S)NC(=O)c1ccccc1[N+](=O)[O-]`: in assay [1], the activation is 430% (active). Besides, the figures for the potentiation in assay [2] and in assay [3] were 177% (active) and 452% (active), respectively. Moreover, the outcome in assay [4] was inactive.
Consider `Cc1nc2sc(C(c3ccccc3)N3CCN(C(=O)c4ccco4)CC3)c(O)n2n1` (stereo not drawn), for which the outcome in assay [1], in assay [2], in assay [3] and in assay [4] was inactive.
On to `Cc1ccc(S(=O)(=O)NN2C(=O)/C(=C/c3cccc(F)c3)SC2=S)cc1`, for which the activation in assay [1] is 176% (active). The values for the potentiation in assay [2] and in assay [3] were 20.5% (active) and 152% (active), respectively. Moreover, the current potentiation in assay [4] was 37.3% (active).
Regarding `CC(/C=N/n1c(-c2ccc(Cl)cc2)n[nH]c1=S)=C\c1ccco1`, the result in assay [1], in assay [3] and in assay [4] was inactive. Further, in assay [2], the potentiation was 28% (active).
For the molecule `Cc1ccc(C)c(NC(=S)NNC(=O)c2cc3c(s2)CCC(C)C3)c1` (stereo not drawn), the activation in assay [1] was 192% (active). Moreover, the potentiation in assay [2] was 48.5% (active); in assay [3], 237% (active). The outcome in assay [4] was inactive.
Take `Cc1cc2n(n1)SC(Nc1ccc(F)c(Cl)c1)N2` (stereo not drawn): the result in assay [1], in assay [2], in assay [3] and in assay [4] was inactive.
In the case of `CCOC(=O)c1c(NS(C)(=O)=O)sc2c1CCC(C)C2` (stereo not drawn), the activation in assay [1] is 173% (active). Further, the results for the potentiation in assay [2] and in assay [3] were 24.5% (active) and 190% (active), respectively. The outcome in assay [4] was inactive.
`CCCCCCCC/C=C\CCCCCCCC(=O)O`: the activation in assay [1] was 143% (active). Moreover, the potentiation in assay [2] was 51% (active). In addition, the outcome in assay [3] and in assay [4] was inactive.
As for `O=C(NCc1ccco1)C1CC(c2ccc(Cl)cc2)=NO1` (stereo not drawn), the result in assay [1], in assay [2], in assay [3] and in assay [4] was inactive.
Regarding `COc1cc(/C=N/NC(=O)c2ccoc2C)ccc1OCCN1CCCCC1`, the result in assay [1], in assay [3] and in assay [4] was inactive. The potentiation in assay [2] was 23.5% (active).
Take `O=C(CCOc1ccccc1)Nc1ccnn1C1CCN(Cc2ccc(CO)o2)CC1`: the result in assay [1], in assay [2], in assay [3] and in assay [4] was inactive.
